Laboratory results: ChEMBL document CHEMBL3804821, “Design and synthesis of some novel 4-Chloro-N-(4-(1-(2-(2-cyanoacetyl)hydrazono)ethyl)phenyl) benzenesulfonamide derivatives as anticancer and radiosensitizing agents” (Eur J Med Chem, 2016)

Experiments:
HepG2 [1] = test: Cytotoxicity against human HepG2 cells assessed as surviving fraction at 12.5 uM after 48 hrs by SRB assay relative to control; type: functional
Summary of the method: (§1)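 Cells seeded at 10^4/well and allowed to attach for 24 h. Compounds dissolved in DMSO, diluted with saline, and added at 12.5, 25, 50 and 100 µM in triplicate wells. Exposure 48 h, 37 °C, 5% CO2. Cells then TCA-fixed and stained 30 min with 0.4% SRB in 1% acetic acid, washed four times with 1% acetic acid, and dye recovered in Tris-EDTA. Absorbance read and surviving fraction plotted against concentration to obtain IC50.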

HepG2 [2] = test: Cytotoxicity against human HepG2 cells assessed as cell viability after 48 hrs by SRB assay; type: functional, cell-based; conditions: HepG2, 48 h; summary of the method: as §1
HepG2 [3] = test: Cytotoxicity against human HepG2 cells assessed as surviving fraction at 50 uM after 48 hrs by SRB assay relative to control; type: functional; summary of the method: as §1
HepG2 [4] = test: Cytotoxicity against human HepG2 cells assessed as surviving fraction at 100 uM after 48 hrs by SRB assay relative to control; type: functional; summary of the method: as §1
HepG2 [5] = test: Cytotoxicity against human HepG2 cells assessed as surviving fraction at 25 uM after 48 hrs by SRB assay relative to control; type: functional; summary of the method: as §1
HepG2 [6] = test: Cytotoxicity against human HepG2 cells assessed as surviving fraction at 100 uM treated for 2 hrs followed by gamma irradiation of 8 Gy with dosage rate of 0.758 rad/sec for 17.73 mins measured after 48 hrs by SRB assay relative to control; type: functional
Summary of the method: (§2)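 Cells seeded at 10^4/well for 24 h, then given compound at 12.5, 25, 50 or 100 µM. After 2 h, a single 8 Gy γ-ray dose was delivered (0.758 rad/sec, 17.73 min). Cells fixed 48 h after irradiation and stained with 0.4% SRB in 1% acetic acid, read at 570 nm. Surviving fraction reported as mean ± standard error and analysed by 1-way ANOVA; IC50 taken from the survival curve.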

HepG2 [7] = test: Cytotoxicity against human HepG2 cells assessed as cell viability treated for 2 hrs followed by gamma irradiation of 8 Gy with dosage rate of 0.758 rad/sec for 17.73 mins measured after 48 hrs by SRB assay; type: functional, cell-based; conditions: HepG2, light or radiation study; summary of the method: as §2
HepG2 [8] = test: Cytotoxicity against human HepG2 cells assessed as surviving fraction at 50 uM treated for 2 hrs followed by gamma irradiation of 8 Gy with dosage rate of 0.758 rad/sec for 17.73 mins measured after 48 hrs by SRB assay relative to control; type: functional; summary of the method: as §2
HepG2 [9] = test: Cytotoxicity against human HepG2 cells assessed as surviving fraction at 12.5 uM treated for 2 hrs followed by gamma irradiation of 8 Gy with dosage rate of 0.758 rad/sec for 17.73 mins measured after 48 hrs by SRB assay relative to control; type: functional; summary of the method: as §2
HepG2 [10] = test: Potency index, ratio of doxorubicin IC50 to compound IC50 for human HepG2 cells; type: functional
HepG2 [11] = test: Cytotoxicity against human HepG2 cells assessed as surviving fraction at 25 uM treated for 2 hrs followed by gamma irradiation of 8 Gy with dosage rate of 0.758 rad/sec for 17.73 mins measured after 48 hrs by SRB assay relative to control; type: functional; summary of the method: as §2

Structure (SMILES)	Ratio (HepG2 [1])	IC50 (HepG2 [2]) [µM]	Ratio (HepG2 [3])	Ratio (HepG2 [4])	Ratio (HepG2 [5])	Ratio (HepG2 [6])	IC50 (HepG2 [7]) [µM]	Ratio (HepG2 [8])	Ratio (HepG2 [9])	Ratio IC50 (HepG2 [10])	Ratio (HepG2 [11])
CSC(SC)=C(C#N)C(=O)N/N=C(\C)c1ccc(NS(=O)(=O)c2ccc(Cl)cc2)cc1	0.579	19.4	0.329	0.266	0.44	–	–	–	–	–	–
C/C(=N\NC(=O)CC#N)c1ccc(NS(=O)(=O)c2ccc(Cl)cc2)cc1	0.18	8	0.078	0.064	0.159	0.11	6.5	0.12	0.26	4	0.25
CCO/C=C(\C#N)C(=O)N/N=C(\C)c1ccc(NS(=O)(=O)c2ccc(Cl)cc2)cc1	0.556	16.8	0.228	0.222	0.406	–	–	–	–	–	–
CCOC(=O)c1c(-c2ccc(N(C)C)cc2)c(C#N)c(=O)n(/N=C(\C)c2ccc(NS(=O)(=O)c3ccc(Cl)cc3)cc2)c1N	0.653	21	0.396	0.196	0.432	–	–	–	–	–	–
CCOC(=O)c1c(-c2ccccc2Cl)c(C#N)c(=O)n(/N=C(\C)c2ccc(NS(=O)(=O)c3ccc(Cl)cc3)cc2)c1N	0.488	11.4	0.342	0.192	0.545	–	–	–	–	–	–
CCOC(=O)c1c(/C=C/c2ccccc2)c(C#N)c(=O)n(/N=C(\C)c2ccc(NS(=O)(=O)c3ccc(Cl)cc3)cc2)c1N	0.414	10.7	0.275	0.114	0.336	–	–	–	–	–	–
C/C(=N\NC(=O)/C(C#N)=C/N(C)C)c1ccc(NS(=O)(=O)c2ccc(Cl)cc2)cc1	0.642	19.4	0.311	0.281	0.386	–	–	–	–	–	–
CCOC(=O)c1c(-c2cccc([N+](=O)[O-])c2)c(C#N)c(=O)n(/N=C(\C)c2ccc(NS(=O)(=O)c3ccc(Cl)cc3)cc2)c1N	0.661	29.7	0.381	0.298	0.524	–	–	–	–	–	–
CCOC(=O)c1c(-c2ccccc2OC)c(C#N)c(=O)n(/N=C(\C)c2ccc(NS(=O)(=O)c3ccc(Cl)cc3)cc2)c1N	0.489	11.4	0.105	0.087	0.129	–	–	–	–	–	–
CCOC(=O)c1c(-c2ccc(OC)cc2)c(C#N)c(=O)n(/N=C(\C)c2ccc(NS(=O)(=O)c3ccc(Cl)cc3)cc2)c1N	0.651	61.7	0.613	0.147	0.637	–	–	–	–	–	–
CCOC(=O)c1c(-c2ccccc2)c(C#N)c(=O)n(/N=C(\C)c2ccc(NS(=O)(=O)c3ccc(Cl)cc3)cc2)c1N	0.617	16.8	0.212	0.179	0.287	–	–	–	–	–	–
CCOC(=O)c1c(-c2ccc([N+](=O)[O-])cc2)c(C#N)c(=O)n(/N=C(\C)c2ccc(NS(=O)(=O)c3ccc(Cl)cc3)cc2)c1N	0.713	41.1	0.483	0.212	0.586	–	–	–	–	–	–
CCOC(=O)c1c(-c2ccc(C)cc2)c(C#N)c(=O)n(/N=C(\C)c2ccc(NS(=O)(=O)c3ccc(Cl)cc3)cc2)c1N	0.264	8.38	0.214	0.107	0.25	0.11	7.3	0.12	0.18	–	0.15
CCOC(=O)c1c(-c2ccc3c(c2)OCO3)c(C#N)c(=O)n(/N=C(\C)c2ccc(NS(=O)(=O)c3ccc(Cl)cc3)cc2)c1N	0.691	37	0.373	0.134	0.606	–	–	–	–	–	–
CCOC(=O)c1c(-c2ccco2)c(C#N)c(=O)n(/N=C(\C)c2ccc(NS(=O)(=O)c3ccc(Cl)cc3)cc2)c1N	0.413	10.3	0.37	0.342	0.367	0.1	8.8	0.1	0.32	–	0.22
CCOC(=O)c1c(-c2ccc(Cl)cc2)c(C#N)c(=O)n(/N=C(\C)c2ccc(NS(=O)(=O)c3ccc(Cl)cc3)cc2)c1N	0.555	20.2	0.394	0.314	0.463	–	–	–	–	–	–
C/C(=N\NC(=O)C(C#N)C(=S)S)c1ccc(NS(=O)(=O)c2ccc(Cl)cc2)cc1 (stereo not given)	0.542	17.5	0.387	0.248	0.448	–	–	–	–	–	–
COc1cccc2c1C(=O)c1c(O)c3c(c(O)c1C2=O)C[C@@](O)(C(=O)CO)C[C@@H]3O[C@H]1C[C@H](N)[C@H](O)[C@H](C)O1 [DOXORUBICIN]	0.551	–	0.139	0.13	0.48	–	–	–	–	–	–
